The target in one data set is T1, Adenosine receptor A2b (Homo sapiens, UniProt P29275).
T1 sequence (P29275 whole entry): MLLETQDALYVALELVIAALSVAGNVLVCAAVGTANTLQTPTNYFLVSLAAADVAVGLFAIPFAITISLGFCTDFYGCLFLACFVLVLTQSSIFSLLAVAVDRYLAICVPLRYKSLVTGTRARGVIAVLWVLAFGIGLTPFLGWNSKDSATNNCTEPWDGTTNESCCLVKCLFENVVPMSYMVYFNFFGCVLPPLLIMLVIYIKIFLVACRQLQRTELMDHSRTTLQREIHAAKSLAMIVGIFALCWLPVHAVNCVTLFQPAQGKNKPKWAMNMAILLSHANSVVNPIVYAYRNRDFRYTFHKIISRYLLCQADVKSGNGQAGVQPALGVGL
Description: Displacement of [3H]PSB-603 from recombinant human A2B adenosine receptor expressed in CHO cell membranes measured after 75 mins in presence of adenosine deaminase by liquid scintillation counting method. In a few lines:
(§1)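 Competition binding on membranes of cells recombinantly expressing the human receptor (CHO or HEK cells), with tritiated radioligand per subtype: [3H]PSB-603 for A2B, [3H]MSX-2 for A2A, [3H]CCPA for A1, [3H]PSB-11 for A3. Ki ± SEM from n = 3, some from extrapolated curves. Weak binders are reported as % inhibition of radioligand binding at 1 μM.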

For data set [1], the target named is T2, Adenosine receptor A2a (Homo sapiens, UniProt P29274). The data set can be described thus: Displacement of [3H]MSX-2 from recombinant human A2A adenosine receptor expressed in CHO cell membranes measured after 30 mins in presence of adenosine deaminase by liquid scintillation counting method. The procedure, abridged: as §1
Another data set concerns the target T3, Adenosine receptor A1 (Homo sapiens, UniProt P30542).
T3 sequence (P30542 whole entry): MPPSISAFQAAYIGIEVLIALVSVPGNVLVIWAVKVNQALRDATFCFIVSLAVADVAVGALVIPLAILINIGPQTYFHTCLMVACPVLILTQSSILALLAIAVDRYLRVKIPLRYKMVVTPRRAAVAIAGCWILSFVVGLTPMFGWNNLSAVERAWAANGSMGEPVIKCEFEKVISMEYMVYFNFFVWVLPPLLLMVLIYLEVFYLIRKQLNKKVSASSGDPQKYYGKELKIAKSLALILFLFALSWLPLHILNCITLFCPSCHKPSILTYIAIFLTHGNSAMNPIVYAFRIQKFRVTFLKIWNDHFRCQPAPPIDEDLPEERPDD
Description: Displacement of [3H]CCPA from recombinant human A1 adenosine receptor expressed in CHO cell membranes measured after 90 mins in presence of adenosine deaminase by liquid scintillation counting method. In a few lines:
as §1

In a further data set the target is T4, Adenosine receptor A3 (Homo sapiens, UniProt P0DMS8).
T4 sequence (P0DMS8 whole entry): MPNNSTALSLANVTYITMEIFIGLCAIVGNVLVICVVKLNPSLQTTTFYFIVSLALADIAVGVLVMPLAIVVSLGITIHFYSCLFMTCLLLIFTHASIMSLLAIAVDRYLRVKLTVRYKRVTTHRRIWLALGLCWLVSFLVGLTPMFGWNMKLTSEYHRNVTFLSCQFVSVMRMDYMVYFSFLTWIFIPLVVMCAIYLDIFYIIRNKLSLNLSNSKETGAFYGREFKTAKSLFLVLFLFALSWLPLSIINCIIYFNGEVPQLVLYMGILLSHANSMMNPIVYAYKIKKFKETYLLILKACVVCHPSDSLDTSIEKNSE
The data set can be described thus: Displacement of [3H]PSB-11 from recombinant human A3 adenosine receptor expressed in CHO cell membranes measured after 45 mins in presence of adenosine deaminase by liquid scintillation counting method. The procedure, abridged:
as §1

For data set [2], the target named is T2, Adenosine receptor A2a. Description: Displacement of [3H]MSX-2 from recombinant human A2A adenosine receptor expressed in CHO cell membranes at 1 uM measured after 30 mins in presence of adenosine deaminase by liquid scintillation counting method relative to control. In a few lines: (§2)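 Single-point competition binding at human AR subtype membranes, each against its own tritiated radioligand. The test compound is given at 1 μM, and the result is reported as percent inhibition of radioligand binding. The radioligand-specific footnotes give n = 3.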

Data set [3] addresses T5, Adenosine receptor A1 (Homo sapiens) (UniProt P30542).
T5 sequence (whole entry): T3 sequence (P30542 whole entry)
Description: Displacement of [3H]CCPA from recombinant human A1 adenosine receptor expressed in CHO cell membranes at 1 uM measured after 90 mins in presence of adenosine deaminase by liquid scintillation counting method relative to control. In a few lines:
as §2

Data set [4] addresses T6, Adenosine receptor A3 (Homo sapiens) (UniProt P0DMS8).
T6 sequence (whole entry): T4 sequence (P0DMS8 whole entry)
Description: Displacement of [3H]PSB-11 from recombinant human A3 adenosine receptor expressed in CHO cell membranes at 1 uM measured after 45 mins in presence of adenosine deaminase by liquid scintillation counting method relative to control. The procedure, abridged:
as §2

The species named for data set [5] is Homo sapiens. The data set can be described thus: Selectivity index, ratio of Ki for displacement of [3H]MSX-2 from recombinant human A2A adenosine receptor expressed in CHO cell membranes to Ki for displacement of [3H]PSB-603 from recombinant human A2B adenosine receptor expressed in CHO cell membranes.
Data set [6] is filed under the species Homo sapiens. The data set can be described thus: Selectivity index, ratio of Ki for displacement of [3H]CCPA from recombinant human A1 adenosine receptor expressed in CHO cell membranes to Ki for displacement of [3H]PSB-603 from recombinant human A2B adenosine receptor expressed in CHO cell membranes.
The species entered for data set [7] is Homo sapiens. Description: Selectivity index, ratio of Ki for displacement of [3H]PSB-11 from recombinant human A3 adenosine receptor expressed in CHO cell membranes to Ki for displacement of [3H]PSB-603 from recombinant human A2B adenosine receptor expressed in CHO cell membranes.
Data set [8] in a line: Semi-thermodynamic solubility of the compound at 200 uM after 24 hrs by LC/MS-based shake-flask method. It counts as physicochemical. Conditions: read-out: Therm_solubility.

Consider four compounds from ChEMBL document CHEMBL4346653, “A2B Adenosine Receptor Antagonists with Picomolar Potency” (J Med Chem, 2019).

The structures appear in SMILES notation. ≈ marks a conversion by molar mass, not a printed value.

T2 sequence (P29274 whole entry): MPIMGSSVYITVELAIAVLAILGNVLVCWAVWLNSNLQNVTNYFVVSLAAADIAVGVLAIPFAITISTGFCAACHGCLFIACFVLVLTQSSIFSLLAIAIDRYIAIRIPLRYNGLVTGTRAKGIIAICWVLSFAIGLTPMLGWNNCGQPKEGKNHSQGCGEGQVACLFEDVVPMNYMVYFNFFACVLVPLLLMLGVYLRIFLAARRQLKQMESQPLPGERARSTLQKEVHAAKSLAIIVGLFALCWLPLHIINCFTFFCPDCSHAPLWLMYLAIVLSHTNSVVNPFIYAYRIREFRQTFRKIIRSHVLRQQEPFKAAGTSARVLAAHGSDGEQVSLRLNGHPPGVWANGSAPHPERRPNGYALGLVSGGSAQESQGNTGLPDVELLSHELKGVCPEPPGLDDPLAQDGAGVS

Take `CCCn1c(=O)[nH]c2nc(-c3ccc(S(=O)(=O)N4CCN(C(C)c5ccccc5)CC4)cc3)[nH]c2c1=O` (stereo unspecified): the Ki on Adenosine receptor A2b was 8.34 nM; on Adenosine receptor A2a [1], ≥ 1000 nM; on Adenosine receptor A1, ≥ 1000 nM; at Adenosine receptor A3 it was > 1000 nM. For the same compound, the inhibition was 42% on Adenosine receptor A2a [2], 42% in [3] and 0% in data set [4]. In addition, the Ratio Ki in the data set listed under Homo sapiens [5], in the data set listed under Homo sapiens [6] and in the data set filed under Homo sapiens [7] was > 120 in each case.
With `CCCn1c(=O)[nH]c2nc(-c3ccc(S(=O)(=O)N4CCN(Cc5ccc(Cl)cc5)CC4)cc3)[nH]c2c1=O`, in data set [8], the solubility thermodynamic at 24 h, 200 µM worked out at 3.2 µM (≈ 1.74 µg/mL).
On to `CCCn1c(=O)[nH]c2nc(-c3ccc(S(=O)(=O)N4CCN(c5ccccc5F)CC4)cc3)[nH]c2c1=O`, for which the Ki is 3.22 nM at Adenosine receptor A2b, > 1000 nM at Adenosine receptor A2a [1], > 1000 nM on Adenosine receptor A1 and > 1000 nM at Adenosine receptor A3. The inhibition at Adenosine receptor A2a [2] was 27%; in data set [3] it was 13%; in data set [4], 9%. In addition, the Ratio Ki in the data set listed under Homo sapiens [5], in the data set listed under Homo sapiens [6] and in the data set filed under Homo sapiens [7] was > 310 throughout.
With `CCCn1c(=O)[nH]c2nc(-c3ccc(S(=O)(=O)N4CCN(c5ccc(C)cc5)CC4)cc3)[nH]c2c1=O`, the Ki on Adenosine receptor A2b was 0.706 nM; on Adenosine receptor A2a [1], > 1000 nM; on Adenosine receptor A1 it was > 1000 nM; at Adenosine receptor A3, > 1000 nM. For the same compound, the inhibition at Adenosine receptor A2a [2] was 34%; in [3], 12%; in [4], 25%. Moreover, the Ratio Ki in the data set filed under Homo sapiens [5], in the data set listed under Homo sapiens [6] and in the data set listed under Homo sapiens [7] was > 1420 each time.
